Here are results for 57 compounds from ChEMBL document CHEMBL1125634, “Triazolobenzo- and triazolothienodiazepines as potent antagonists of platelet activating factor” (J Med Chem, 1991).

Active and inactive are the calls of the source. No cut-off for these calls is given here.

By IC50 is commonly meant the point on the concentration scale where inhibition reaches its midpoint. The term Inhibition denotes the percentage by which the read-out fell short of the control. For orientation: inhibition in vivo means the relative decrease from the control value, in per cent. Read a high inhibition in vivo as a response far below the control.

One test is filed under the species Canis familiaris. Nature of the test: PAF-antagonist activity in dog platelets by PAF-binding assay; No significant inhibition at 1000 nM. Format: functional, Canis lupus familiaris.
Details: not given
For `Cc1nnc2n1-c1cc(C#CCN3C(=O)c4ccccc4C3=O)ccc1C(c1ccccc1F)=NC2`, the IC50 result is listed as “Not Active”.

A further test concerns Cavia porcellus. The experiment in a line: Inhibition of PAF-induced bronchoconstriction in the guinea pig after administration (1 mg/kg) intravenously at two-hourpretreatment time. Type of test: functional.
Details: not given
Consider `CCc1nnc2n1-c1ccc(C#CCN3C(=O)c4ccccc4C3=O)cc1C(c1ccccc1F)=NC2`, for which the Inhibition came to 30%.

Another test concerns Cavia porcellus. The experiment in a line: Inhibitory activity at 0.03 mg/kg was determined against PAF-induced bronchoconstriction in guinea pig. Type of test: functional.
Details: not given
In a few lines:
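Duration-of-action test: single 0.03 mg/kg oral dose given 24 h before iv PAF challenge (1 µg/kg) in ventilated, paralysed guinea pigs. Percent inhibition of the tracheal pressure rise versus vehicle controls. Values are means ± SEM.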
On to `Cc1nnc2n1-c1sc(C#CCn3c4c(c5ccccc53)CCCCC4)cc1C(c1ccccc1Cl)=NC2`, for which the inhibition in vivo at 0.03 mg/kg stood at 8%. Still for that read-out and setting: as for `Cc1nnc2n1-c1sc(C#CCN3Cc4cccc5cccc(c45)C3=O)cc1C(c1ccccc1Cl)=NC2`, the figure is 60%.

On to `Cc1nnc2n1-c1sc(C#CCN3C(=O)Cn4ccc5c(Cl)ccc3c54)cc1C(c1ccccc1Cl)=NC2`, for which the inhibition in vivo at 0.03 mg/kg worked out at 0%. On the same count and under the same terms, to `Cc1nnc2n1-c1sc(C#CCn3c4c(c5ccccc53)CCCC4)cc1C(c1ccccc1Cl)=NC2` belongs 75%; to `Cc1nnc2n1-c1sc(C#CCn3c(=O)c4ccccc4c4ccccc43)cc1C(c1ccccc1Cl)=NC2`, 75%.

The next test deals with Cavia porcellus. Nature of the test: Inhibition of PAF-induced bronchoconstriction in the guinea pig after intravenous administration after one-minute pretreatment time; No significant inhibition at 1 mg/kg. Type of test: functional, organism-based. More on the design: dose 1 mg/kg.
Details: not given
Consider `Cc1nnc2n1-c1sc(C#CCn3c(=O)c4ccccc4c4ccccc43)cc1C(c1ccccc1Cl)NC2=O` (configuration not stated), for which the ID50 result is “inactive”.

The next test has as its system Cavia porcellus. The experiment in a line: Compound was measured by using PAF-induced Bronchoconstriction assay in the guinea pig after administration orally after two-hour pretreatment time. Type of test: functional. The following applies: po, read-out: ID50 (the source's name). In a few lines: (§1)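 Guinea pigs dosed orally with drug or vehicle 2 h before iv PAF challenge (1 µg/kg, maximal constrictory dose). Propranolol given 5 min before PAF, succinylcholine (1.2 mg/kg iv) to stop breathing, animals ventilated. Read-out is tracheal pressure change, averaged over 3 control and 3 treated animals.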
For the compound `Cc1nnc2n1-c1sc(C#CCN3C(=O)CCc4ccccc43)cc1C(c1ccccc1Cl)=NC2`, the ED50 was 0.02 mg/kg.

Another test deals with Cavia porcellus. The experiment in a line: Inhibition of PAF-induced bronchoconstriction in guinea pig after oral administration after two-hour pretreatment time. Format: functional. The note with it: read-out: ID50 (the source's name). The method in brief: as §1
As for `Cc1nnc2n1-c1sc(C#CCN3C(=O)COc4cc(F)ccc43)cc1C(c1ccccc1Cl)=NC2`, the ED50 stood at 0.02 mg/kg.

On to `Cc1nnc2n1-c1sc(C#CCn3c4c(c5ccccc53)CCCCC4)cc1C(c1ccccc1Cl)=NC2`, for which the ED50 turned out to be 0.004 mg/kg. For `Cc1nnc2n1-c1sc(C#CCn3c(=O)ccc4ccccc43)cc1C(c1ccccc1Cl)=NC2`, the ED50 was 0.02 mg/kg. The same measure, in the same setting: to `COc1cc2c(cc1OC)C(=O)N(CC#Cc1cc3c(s1)-n1c(C)nnc1CN=C3c1ccccc1Cl)CC2` belongs 0.05 mg/kg; to `Cc1nnc2n1-c1sc(C#CCn3c(=O)n(C)c(=O)c4ccccc43)cc1C(c1ccccc1Cl)=NC2`, 0.02 mg/kg.

For the compound `Cc1nnc2n1-c1sc(C#CCn3c4c(c5cc(Cl)ccc53)CCCC4)cc1C(c1ccccc1Cl)=NC2`, the ED50 came to 0.04 mg/kg. As to `Cc1nnc2n1-c1sc(C#CCn3c4ccccc4c(=O)c4ccccc43)cc1C(c1ccccc1Cl)=NC2`, the ED50 was 0.02 mg/kg. On the same count and under the same terms, to `Cc1nnc2n1-c1sc(C#CCn3c(=O)n(-c4ccccc4)c4ccccc43)cc1C(c1ccccc1Cl)=NC2` belongs 0.02 mg/kg; to `Cc1nnc2n1-c1sc(C#CCn3cnc4ccccc43)cc1C(c1ccccc1Cl)=NC2`, 0.1 mg/kg; to `Cc1nnc2n1-c1sc(C#CCn3ncc4ccccc43)cc1C(c1ccccc1Cl)=NC2`, 0.02 mg/kg. Same read-out and setting: as for `Cc1nnc2n1-c1sc(C#CCN3C(=O)COc4ccccc43)cc1C(c1ccccc1Cl)=NC2`, the figure is 0.02 mg/kg; as for `Cc1nnc2n1-c1ccc(C#CCN3C(=O)CSc4ccccc43)cc1C(c1ccccc1F)=NC2`, 0.3 mg/kg; as for `Cc1nnc2n1-c1ccc(C#CCN3C(=O)c4ccccc4C3=O)cc1C(c1ccccc1F)=NC2`, 0.5 mg/kg. Still for that read-out and setting: to `Cc1nnc2n1-c1sc(C#CCn3c(=O)c4ccccc4c4ccccc43)cc1C(c1ccccc1Cl)=NC2C` (configuration not stated) belongs 0.03 mg/kg. On to `Cc1nnc2n1-c1ccc(C#CCN3C(=O)CCc4ccccc43)cc1C(c1ccccc1F)=N[C@H]2C`, for which the ED50 was 0.1 mg/kg. Turning to `Cc1nnc2n1-c1sc(C#CCn3c(=O)c4ccccc4c4ccccc4c3=O)cc1C(c1ccccc1Cl)=NC2`, the ED50 turned out to be 0.02 mg/kg. The same measure, in the same setting: to `C=C=Cn1c(=O)n(CC#Cc2cc3c(s2)-n2c(C)nnc2CN=C3c2ccccc2Cl)c2ccccc21` belongs 0.03 mg/kg. Still for that read-out and setting: to `Cc1nnc2n1-c1sc(C#CCN3C(=O)CCc4cc(Cl)cc(Cl)c43)cc1C(c1ccccc1Cl)=NC2` belongs 0.02 mg/kg; to `Cc1nnc2n1-c1sc(C#CCn3c(=O)n(CCN(C)C)c(=O)c4ccccc43)cc1C(c1ccccc1Cl)=NC2`, 0.3 mg/kg.

With `Cc1nnc2n1-c1sc(C#CCN3C(=O)NCc4ccccc43)cc1C(c1ccccc1Cl)=NC2`, the ED50 came out at 0.05 mg/kg. Same read-out and setting: as for `Cc1nnc2n1-c1sc(C#CCn3c(=O)n(CCN(C)C)c4ccccc43)cc1C(c1ccccc1Cl)=NC2`, the figure is 0.2 mg/kg; as for `Cc1nnc2n1-c1ccc(C#CCN3C(=O)c4cccc5cccc(c45)C3=O)cc1C(c1ccccc1Cl)=NC2`, 0.6 mg/kg. On the same count and under the same terms, as for `Cc1nnc2n1-c1sc(C#CCOc3ccccc3)cc1C(c1ccccc1Cl)=NC2`, the figure is 0.1 mg/kg; as for `Cc1nnc2n1-c1sc(C#CCN3C(=O)Cn4ccc5c(Cl)ccc3c54)cc1C(c1ccccc1Cl)=NC2`, 0.003 mg/kg. Same read-out and setting: as for `Cc1nnc2n1-c1sc(C#CCn3c(=O)c4ccccc4c(=O)c4ccccc43)cc1C(c1ccccc1Cl)=NC2`, the figure is 0.03 mg/kg; as for `Cc1nnc2n1-c1sc(C#CCN3C(=O)c4cccc5cccc(c45)C3=O)cc1C(c1ccccc1Cl)=NC2`, 0.03 mg/kg.

Consider `Cc1nnc2n1-c1sc(C#CCN3C(=O)CC(C)(C)c4ccccc43)cc1C(c1ccccc1Cl)=NC2`, for which the ED50 is 0.03 mg/kg.

Consider `Cc1nnc2n1-c1ccc(C#CCCN3C(=O)c4ccccc4C3=O)cc1C(c1ccccc1F)=NC2`, for which the ED50 came to 0.3 mg/kg. On the same count and under the same terms, to `Cc1nnc2n1-c1sc(C#CCN3CCc4ccccc4C3=O)cc1C(c1ccccc1Cl)=NC2` belongs 0.03 mg/kg.

`Cc1nnc2n1-c1ccc(C#CCN3C(=O)CCc4ccccc43)cc1C(c1ccccc1F)=NC2`: the ED50 came to 0.4 mg/kg. Same read-out and setting: to `Cc1nnc2n1-c1sc(C#CCN3C(=O)OCc4ccccc43)cc1C(c1ccccc1Cl)=NC2` belongs 0.08 mg/kg; to `Cc1nnc2n1-c1sc(C#CCN3C(=O)CCc4ccc(Cl)cc43)cc1C(c1ccccc1Cl)=NC2`, 0.1 mg/kg. For the compound `Cc1nnc2n1-c1sc(C#CCn3c4ccccc4c4ccccc43)cc1C(c1ccccc1Cl)=NC2`, the ED50 came to 0.02 mg/kg. The same measure, in the same setting: as for `Cc1nnc2n1-c1sc(C#CCn3c(=O)c4ccccc4c4ccccc43)cc1C(c1ccccc1Cl)=NC2`, the figure is 0.01 mg/kg; as for `O=c1c2ccccc2c2ccccc2n1CC#Cc1cc2c(s1)-n1c(CO)nnc1CN=C2c1ccccc1Cl`, 0.3 mg/kg; as for `Cc1nnc2n1-c1sc(C#CCN3C(=O)c4cccc5cccc3c45)cc1C(c1ccccc1Cl)=NC2`, 0.04 mg/kg. Still for that read-out and setting: as for `Cc1nnc2n1-c1sc(CCC(=O)N3CCOCC3)cc1C(c1ccccc1Cl)=NC2` [APAFANT], the figure is 1.2 mg/kg; as for `Cc1nnc2n1-c1sc(C#CCn3c4c(c5cc(Cl)ccc53)CCCCC4)cc1C(c1ccccc1Cl)=NC2`, 0.3 mg/kg. Same read-out and setting: to `Cc1nnc2n1-c1sc(C#CCOc3cccnc3)cc1C(c1ccccc1Cl)=NC2` belongs 0.2 mg/kg; to `Cc1nnc2n1-c1sc(C#CCn3ccc4ccccc4c3=O)cc1C(c1ccccc1Cl)=NC2`, 0.03 mg/kg.

Take `Cc1nnc2n1-c1sc(C#CCn3c(O)nc4ccccc43)cc1C(c1ccccc1Cl)=NC2`: the ED50 stood at 0.2 mg/kg. As to `Cc1nnc2n1-c1sc(C#CCC34CCCc5cccc(c53)NC4=O)cc1C(c1ccccc1Cl)=NC2` (configuration not stated), the ED50 was found to be 0.3 mg/kg. The same measure, in the same setting: as for `Cc1nnc2n1-c1sc(C#CCn3c(=O)c4ccccc4c4ccccc43)cc1C(c1ccccc1Cl)=NC2O` (configuration not stated), the figure is 0.07 mg/kg; as for `Cc1nnc2n1-c1sc(C#CCn3c(=O)n(C)c4ccccc43)cc1C(c1ccccc1Cl)=NC2`, 0.04 mg/kg. On the same count and under the same terms, to `CCCCC/C(=C\C=C\C(=O)N[C@H](C)CCCc1cccnc1)c1ccc(OC)cc1` belongs 4 mg/kg; to `Cc1nnc2n1-c1sc(C#CCn3c(=O)c4cc(Cl)ccc4c4ccc(Cl)cc43)cc1C(c1ccccc1Cl)=NC2`, 0.03 mg/kg. As to `Cc1nnc2n1-c1sc(C#CCN3C(=O)COc4ccc(Cl)cc43)cc1C(c1ccccc1Cl)=NC2`, the ED50 worked out at 0.05 mg/kg.

For another test, the system named is Cavia porcellus. The experiment in a line: Inhibition of PAF-induced bronchoconstriction in guinea pig after oral administration after two-hour pretreatment time; No significant inhibition at 1 mg/kg. More on the design: dose 1 mg/kg. Format: functional, organism-based.
Details: not given
Turning to `Cc1nnc2n1-c1sc(I)cc1C(c1ccccc1Cl)=NC2C` (configuration not stated), the ID50 entry is “inactive”. As for `Cc1nnc2n1-c1sc(I)cc1C(c1cc([N+](=O)[O-])ccc1Cl)=NC2`, the ID50 result is “inactive”. `Cc1nnc2n1-c1sc(C#CCn3c(=O)c4ccccc4c4ccccc43)cc1C(c1ccccc1Cl)NC2=O` (configuration not stated): the ID50 entry is “inactive”. Still for that read-out and setting: to `Cc1nnc2n1-c1sc(I)cc1C(c1ccccc1Cl)=NC2` belongs “inactive”; to `Cc1nnc2n1-c1sc(C#CCN3C(=O)CCc4ccccc43)cc1C(c1cc([N+](=O)[O-])ccc1Cl)=NC2`, “inactive”.

Biological target in the next test: not listed separately
Nature of the test: PAF-antagonist activity determined in dog platelets by PAF-binding assay.
Details: not given
For the compound `CCCCC/C(=C\C=C\C(=O)N[C@H](C)CCCc1cccnc1)c1ccc(OC)cc1`, the IC50 was 40 nM.
